A word on the EC50: it is the concentration needed to bring the measured effect to its halfway point. What is called CC50 is the concentration that lowers cell viability or growth by half.

One data set deals with HT-29. The experiment in a line: Phototoxicity against human HT-29 cells preincubated for 5 mins followed by compound washout and subsequent UV irradiation at 1.5 J/cm2 for 5 mins measured after 72 hrs by MTT assay. Type of data set: functional, cell-based. The note with it: HT-29, light or radiation study. The method, boiled down:
(§1)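 Compounds were diluted in DMSO (0.5% final), applied in triplicate for 5 min, then washed out with PBS. After medium removal, cells were irradiated on ice for 5 min at 365 nm (1.5 J/cm²) and then kept 72 h at 37 °C. Viability was read by MTT at 540 nm and expressed relative to 0.5% DMSO controls given the same treatment. EC50 is the concentration killing 50%, as the mean ± SD of at least three experiments.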

A further data set concerns MCF-10A. The experiment in a line: Phototoxicity against human MCF10A cells preincubated for 5 mins followed by compound washout and subsequent UV irradiation at 1.5 J/cm2 for 5 mins measured after 72 hrs by MTT assay. The data set is classed as cell-based. The conditions noted are these: light or radiation study. The method, boiled down:
as §1
For orientation: Tetrazolium dyes change colour on reduction, which living cells bring about.

Data set [1] can be described thus: Dark toxicity against human A375 cells preincubated for 5 mins followed by compound washout and measured after 72 hrs by MTT assay. Type of data set: cell-based, A-375. The method, boiled down: (§2)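 Cells were plated and allowed to attach overnight. Compounds were diluted in DMSO (0.5% final), with each concentration in triplicate, and applied for 5 min. Cells were then washed in PBS and given fresh medium. Without irradiation, cells were held 72 h at up to 50 μM. MTT (5 mg/mL stock) was added for 4 h, crystals were dissolved in SDS/HCl overnight, and absorbance was read at 540 nm. CC50 is the concentration killing 50% of cells, taken as the mean of at least three experiments.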

The nature of data set [2]: Dark toxicity against human MCF10A cells preincubated for 5 mins followed by compound washout and measured after 72 hrs by MTT assay. Type of data set: cell-based, MCF-10A. The gist of the method:
as §2

Data set [3] is described as follows: Phototoxicity index, ratio of CC50 for human MCF10A cells to EC50 for human MCF10A cells under UV irradiation at 1.5 J/cm2. Type of data set: cell-based, MCF-10A. The conditions noted are these: read-out: Ratio CC50/EC50.
A short description of data set [4]: Selectivity index, ratio of EC50 for human MCF10A cells under UV irradiation at 1.5 J/cm2 to EC50 for human A375 cells under UV irradiation at 1.5 J/cm2. The conditions noted are these: MCF10A cells versus A375 cells, read-out: Ratio EC50. The data set is classed as toxicity. The gist of the method: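 SI is the EC50 under irradiation in non-tumor MCF10A cells divided by the EC50 under irradiation in the tumor line. Both were MTT read-outs 72 h after 1.5 J/cm² at 365 nm.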

The test system of data set [5] is MCF7. In words: Induction of ROS generation in human MCF7 cells at 0.5 to 2 uM preincubated for 30 mins followed by irradiation at 1.5 J/cm2 for 2 hrs by H2DCFDA probe-based fluorescence assay (reference value: 100%). Type of data set: functional. The gist of the method:
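MCF7 cells (3x10⁴) were plated 24 h ahead to reach 80–90% confluence. Compounds were applied for 30 min in phenol-red-free, serum-free medium, and H2DCFDA (10 µM) was added 15 min before irradiation (1.5 J/cm², ~365 nm) or no irradiation. DCF fluorescence (485/535 nm) was read 2 h after light and expressed relative to untreated controls (100%). PMA (400 nM) served as positive control; three independent experiments.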

Data set [6] relates to MCF7. In words: Cell cycle arrest in human MCF7 cells assessed as accumulation at subG1 phase at EC25 after 24 hrs under UV-irradiation by propidium iodide staining-based flow cytometric analysis (reference value: 4.8%). Type of data set: functional. On the technique in general: In flow cytometry, cells or beads pass a laser one at a time.
Data set [7] concerns MCF7. The experiment in a line: Cell cycle arrest in human MCF7 cells assessed as accumulation at G0/G1 phase at EC25 after 24 hrs under UV-irradiation by propidium iodide staining-based flow cytometric analysis (reference value: 44.2%). The data set is classed as functional.
The test system of data set [8] is MCF7. The experiment in a line: Cell cycle arrest in human MCF7 cells assessed as accumulation at S phase at EC25 after 24 hrs under UV-irradiation by propidium iodide staining-based flow cytometric analysis (reference value: 24.7%). Type of data set: functional.
In data set [9] the test system is MCF7. The experiment in a line: Induction of apoptosis in human MCF7 cells assessed as apoptotic cells at EC25 to EC75 after 4 hrs in presence of photoirradiation by Annexin V-FITC/propidium iodide staining-based flow cytometric analysis relative to control. The data set is classed as functional.
In data set [10] the test system is MCF7. The experiment in a line: Induction of apoptosis in human MCF7 cells assessed as necrotic cells at EC25 to EC75 after 4 hrs in presence of photoirradiation by Annexin V-FITC/propidium iodide staining-based flow cytometric analysis relative to control. The data set is classed as functional.
The subject of data set [11] is MCF7. In words: Induction of mitochondrial dysfunction in human MCF7 cells assessed as organelles fusion at 2 uM after 120 mins in presence of UV irradiation by Mitotracker Orange CMTM-ROS staining-based confocal microscopic analysis. Type of data set: functional, cell-based. The method, boiled down: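 MCF7 cells (4x10⁵) were plated on glass slides for 24 h. They were then loaded with MitoTracker Orange CMTM-ROS (150 nM) for 45 min in phenol-red-free, serum-free medium, before 2 µM compound and UV photoactivation. Cells were fixed in 2% PFA 20 min or 2 h after UV and imaged confocally (ex 543 nm, em 560–620 nm). PMA (400 nM) served as ROS-inducer control.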

Data set [12] has as its system MCF7. The experiment in a line: Induction of lysosomal activation in human MCF7 cells at 2 uM after 20 mins in presence of UV irradiation by Lysotracker Green DND 26 staining-based confocal microscopic analysis. Type of data set: functional, cell-based. The gist of the method:
(§3)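 MCF7 cells (4x10⁵) on glass slides were loaded with LysoTracker Green DND-26 (175 nM) for 45 min in phenol-red-free, serum-free medium, before 2 µM compound with or without UV activation. Cells were fixed in 2% PFA 20 min or 2 h after UV and imaged confocally (ex 488 nm, em 500–530 nm). Controls were untreated cells with and without irradiation, and cells given PMA (400 nM).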

Data set [13] has as its system MCF7. In words: Induction of lysosomal activation in human MCF7 cells assessed as late apoptotis at 2 uM after 2 hrs in presence of UV irradiation by Lysotracker Green DND 26 staining-based confocal microscopic analysis. The data set is classed as functional, cell-based. The gist of the method:
as §3

Data set [14] can be described thus: Solubility of the compound in DMSO. Type of data set: physicochemical.
Data set [15] deals with MCF7. In words: Cell cycle arrest in human MCF7 cells assessed as accumulation of cells at subG1 phase at EC50 after 24 hrs under UV-irradiation by propidium iodide staining-based flow cytometric analysis (reference value: 4.8%). Type of data set: functional.
The subject of data set [16] is MCF7. In words: Cell cycle arrest in human MCF7 cells assessed as accumulation of cells at G0/G1 phase at EC50 after 24 hrs under UV-irradiation by propidium iodide staining-based flow cytometric analysis (reference value: 44.2%). The data set is classed as functional.
Data set [17] concerns MCF7. In words: Cell cycle arrest in human MCF7 cells assessed as accumulation of cells at S phase at EC50 after 24 hrs under UV-irradiation by propidium iodide staining-based flow cytometric analysis (reference value: 24.7%). The data set is classed as functional.
Data set [18] relates to MCF7. In words: Cell cycle arrest in human MCF7 cells assessed as accumulation of cells at G2/M phase at EC50 after 24 hrs under UV-irradiation by propidium iodide staining-based flow cytometric analysis (reference value: 26.3%). The data set is classed as functional.
Data set [19] deals with MCF7. In words: Cell cycle arrest in human MCF7 cells assessed as accumulation of cells at subG1 phase at EC75 after 24 hrs under UV-irradiation by propidium iodide staining-based flow cytometric analysis (reference value: 4.8%). The data set is classed as functional.
Data set [20] concerns MCF7. In words: Cell cycle arrest in human MCF7 cells assessed as accumulation of cells at G0/G1 phase at EC75 after 24 hrs under UV-irradiation by propidium iodide staining-based flow cytometric analysis (reference value: 44.2%). Type of data set: functional.
Data set [21] in a line: Drug localization in cytoplasm of human MCF7 cells assessed as punctate formation at 2 uM measured within 10 mins by confocal microscopic analysis. Type of data set: ADME, subcellular. The note with it: mcf7, 10 min.

Activity calls are given as the source filed them. The calls are words filed in the database; no cut-off is given here.

Turning to `COc1ccc(-c2nc3c(nc(C)c4ccc(-c5ccccc5)nc43)o2)cc1`, the EC50 was determined as 12 nM with HT-29 and 864 nM with MCF-10A. Further, the cytotoxic concentration (CC50) at 72 h in data set [1] and in data set [2] was above 50 µM each time. Besides, the selectivity ratio in data set [3] was above 58; in [4] it was 79. In addition, the Activity in the data set on MCF7 [5] was 227%; with MCF7 [6], 4.3%; with MCF7 [7], 44.1%; with MCF7 [8] it was 24.8%; in the data set on MCF7 [9], 34 - 50%; with MCF7 [10] it was 10%. In addition, the Activity with MCF7 [15] was found to be 4.4%; with MCF7 [16], 43.1%; in the data set on MCF7 [17] it was 25.6%; in the data set on MCF7 [18] it was 26.9%; in the data set on MCF7 [19], 4.4%; in the data set with MCF7 [20], 42.4%. Also, the result with MCF7 [11], in the data set with MCF7 [12] and in the data set with MCF7 [13] was Active. Moreover, the solubility result in data set [14] is “Soluble”. Also, the Drug uptake result in [21] is “Active”.

The record behind these values is ChEMBL document CHEMBL4325899, “Synthesis and photocytotoxic activity of [1,2,3]triazolo[4,5-h][1,6]naphthyridines and [1,3]oxazolo[5,4-h][1,6]naphthyridines” (Eur J Med Chem, 2019).
